Source: ChEMBL document CHEMBL1275334, “5-Piperazinyl-3-sulfonylindazoles as potent and selective 5-hydroxytryptamine-6 antagonists” (J Med Chem, 2010)
Active and inactive are the calls of the source. No cut-off for these calls is given here.

What was measured:
[1] = molecular target: T1, 5-hydroxytryptamine receptor 6 (Homo sapiens, UniProt P50406); assay: Displacement of [3H]LSD from human cloned 5HT6 receptor expressed in human HeLa cells; assay type: cell-based
Outline: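 Radioligand displacement of [3H]LSD from cloned human 5-HT6 receptor stably expressed in HeLa cells. All test substances were used as HCl salts. Ki was determined in triplicate.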

[2] = molecular target: T1, 5-hydroxytryptamine receptor 6; assay: Antagonist activity at human cloned 5HT6 receptor expressed in human HeLa cells by cyclase assay relative to control; assay type: functional, cell-based
[3] = molecular target: T2, 5-hydroxytryptamine receptor 1A (Homo sapiens, UniProt P08908); assay: Displacement of [3H]LSD from human cloned 5HT1A receptor expressed in human HeLa cells; assay type: cell-based
T2 sequence (P08908 whole entry): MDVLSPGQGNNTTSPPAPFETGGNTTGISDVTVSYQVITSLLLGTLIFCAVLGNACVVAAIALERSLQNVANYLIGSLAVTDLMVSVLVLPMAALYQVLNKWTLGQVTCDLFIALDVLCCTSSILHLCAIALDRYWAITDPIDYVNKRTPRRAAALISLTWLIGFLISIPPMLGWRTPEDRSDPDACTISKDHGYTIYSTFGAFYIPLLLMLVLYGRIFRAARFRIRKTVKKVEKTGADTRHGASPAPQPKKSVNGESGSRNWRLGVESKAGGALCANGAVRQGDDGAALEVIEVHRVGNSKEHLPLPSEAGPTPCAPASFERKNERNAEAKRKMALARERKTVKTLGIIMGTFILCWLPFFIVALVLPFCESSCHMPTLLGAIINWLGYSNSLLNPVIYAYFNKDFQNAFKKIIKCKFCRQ

[4] = molecular target: 5-hydroxytryptamine receptor 1B (Homo sapiens, UniProt P28222); assay: Displacement of [3H]LSD from human cloned 5HT1B receptor expressed in human HeLa cells; assay type: cell-based
[5] = molecular target: 5-hydroxytryptamine receptor 1D (Homo sapiens, UniProt P28221); assay: Displacement of [3H]LSD from human cloned 5HT1D receptor expressed in human HeLa cells; assay type: cell-based
[6] = molecular target: T3, 5-hydroxytryptamine receptor 2B (Homo sapiens, UniProt P41595); assay: Displacement of [3H]LSD from human cloned 5HT2B receptor expressed in human HeLa cells; assay type: cell-based
[7] = molecular target: T4, 5-hydroxytryptamine receptor 2C (Homo sapiens, UniProt P28335); assay: Displacement of [3H]LSD from human cloned 5HT2C receptor expressed in human HeLa cells; assay type: cell-based
T4 sequence (P28335 whole entry): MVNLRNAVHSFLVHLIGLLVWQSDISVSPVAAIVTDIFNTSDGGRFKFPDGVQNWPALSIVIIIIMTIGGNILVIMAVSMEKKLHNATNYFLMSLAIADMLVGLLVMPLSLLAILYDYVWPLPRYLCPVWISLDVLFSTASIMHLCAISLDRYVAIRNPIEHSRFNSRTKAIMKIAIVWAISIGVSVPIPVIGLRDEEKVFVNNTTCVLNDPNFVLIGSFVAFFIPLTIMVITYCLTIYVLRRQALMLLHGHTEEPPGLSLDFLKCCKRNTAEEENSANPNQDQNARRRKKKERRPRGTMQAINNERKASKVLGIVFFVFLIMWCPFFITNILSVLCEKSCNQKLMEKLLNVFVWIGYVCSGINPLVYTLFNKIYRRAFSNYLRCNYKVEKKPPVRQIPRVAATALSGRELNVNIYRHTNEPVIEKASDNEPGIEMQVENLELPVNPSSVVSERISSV

[8] = molecular target: 5-hydroxytryptamine receptor 7 (Homo sapiens, UniProt P34969); assay: Displacement of [3H]LSD from human cloned 5HT7 receptor expressed in human HeLa cells; assay type: cell-based
[9] = molecular target: T5, Alpha-2A adrenergic receptor (Homo sapiens, UniProt P08913); assay: Displacement of [3H]LSD from human cloned alpha2A adrenergic receptor expressed in human HeLa cells; assay type: cell-based
T5 sequence (P08913 whole entry): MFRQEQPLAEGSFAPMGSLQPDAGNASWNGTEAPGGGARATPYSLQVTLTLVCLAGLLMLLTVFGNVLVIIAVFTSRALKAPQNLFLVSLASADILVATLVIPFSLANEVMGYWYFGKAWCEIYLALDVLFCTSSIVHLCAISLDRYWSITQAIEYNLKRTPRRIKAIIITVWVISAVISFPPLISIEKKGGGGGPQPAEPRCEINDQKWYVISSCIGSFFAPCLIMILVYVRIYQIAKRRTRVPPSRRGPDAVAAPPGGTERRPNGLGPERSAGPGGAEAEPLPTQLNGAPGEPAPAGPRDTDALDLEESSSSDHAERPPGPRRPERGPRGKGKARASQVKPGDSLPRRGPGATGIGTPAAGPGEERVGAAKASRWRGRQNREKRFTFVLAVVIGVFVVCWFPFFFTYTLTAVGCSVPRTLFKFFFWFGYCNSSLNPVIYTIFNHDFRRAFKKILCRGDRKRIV

D(2) dopamine receptor = D(2) dopamine receptor (Homo sapiens, UniProt P14416); assay: Displacement of [3H]LSD from human cloned dopamine D2 receptor expressed in human HeLa cells; assay type: cell-based
[10] = molecular target: T3, 5-hydroxytryptamine receptor 2B; assay: Agonist activity at human recombinant 5HT2B receptor expressed in CHOK1 cells at 0.0001 to 10 uM by FLIPR assay; assay type: functional, cell-based; conditions: CHO-K1
[11] = molecular target: T1, 5-hydroxytryptamine receptor 6; assay: Antagonist activity at human cloned 5HT6 receptor expressed in human HeLa cells by cyclase assay; assay type: functional, cell-based
[12] = Oral bioavailability in rat at 10 mg/kg; assay type: ADME, organism-based; conditions: in vivo
[13] = Oral bioavailability in dog at 10 mg/kg; assay type: ADME, organism-based, Canis lupus familiaris; conditions: in vivo
[14] = Ratio of drug level in brain to plasma in rat at 10 mg/kg, po; assay type: ADME, organism-based; parameters: dose 10 mg/kg, route oral; conditions: read-out: BPR
[15] = Ratio of drug level in brain to plasma in dog at 10 mg/kg, po; assay type: ADME, organism-based, Canis lupus familiaris; parameters: dose 10 mg/kg, route oral; conditions: read-out: BPR
[16] = Solubility of the compound in water; assay type: physicochemical
[17] = Protein binding in rat brain at 10 mg/kg, po; assay type: ADME, organism-based; parameters: dose 10 mg/kg, route oral; conditions: read-out: PPB (converted)
[18] = Plasma protein binding in rat at 10 mg/kg, po; assay type: ADME, organism-based; parameters: dose 10 mg/kg, route oral; conditions: read-out: PPB (converted)
Rattus norvegicus [19] = assay: Inhibition of scopolamine-induced memory deficit in po dosed rat by novel object recognition test; assay type: functional; conditions: read-out: MED
Rattus norvegicus [20] = assay: Enhancement of memory in po dosed rat measured after 48 hrs delay by novel object recognition test; assay type: functional, organism-based
Rattus norvegicus [21] = assay: Enhancement of memory in po dosed rat assessed as minimum effective dose measured after 48 hrs delay by novel object recognition test; assay type: functional; conditions: read-out: MED
Rattus norvegicus [22] = assay: Induction of acetylcholine release in hippocampus of rat at 10 mg/kg, po; assay type: functional, organism-based; parameters: dose 10 mg/kg
Rattus norvegicus [23] = assay: Induction of glutamate release in hippocampus of rat at 10 mg/kg, po; assay type: functional, organism-based; parameters: dose 10 mg/kg

Chain of 5-hydroxytryptamine receptor 1D (P28221 whole entry): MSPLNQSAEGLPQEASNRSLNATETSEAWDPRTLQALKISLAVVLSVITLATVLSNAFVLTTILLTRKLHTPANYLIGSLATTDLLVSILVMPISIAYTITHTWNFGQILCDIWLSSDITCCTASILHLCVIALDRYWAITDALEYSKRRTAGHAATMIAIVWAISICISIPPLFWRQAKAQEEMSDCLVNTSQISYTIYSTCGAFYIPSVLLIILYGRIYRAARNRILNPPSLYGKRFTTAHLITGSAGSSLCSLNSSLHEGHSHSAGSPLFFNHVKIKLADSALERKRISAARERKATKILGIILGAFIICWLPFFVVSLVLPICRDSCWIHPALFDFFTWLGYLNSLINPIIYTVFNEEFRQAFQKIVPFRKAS
T3 sequence (P41595 whole entry): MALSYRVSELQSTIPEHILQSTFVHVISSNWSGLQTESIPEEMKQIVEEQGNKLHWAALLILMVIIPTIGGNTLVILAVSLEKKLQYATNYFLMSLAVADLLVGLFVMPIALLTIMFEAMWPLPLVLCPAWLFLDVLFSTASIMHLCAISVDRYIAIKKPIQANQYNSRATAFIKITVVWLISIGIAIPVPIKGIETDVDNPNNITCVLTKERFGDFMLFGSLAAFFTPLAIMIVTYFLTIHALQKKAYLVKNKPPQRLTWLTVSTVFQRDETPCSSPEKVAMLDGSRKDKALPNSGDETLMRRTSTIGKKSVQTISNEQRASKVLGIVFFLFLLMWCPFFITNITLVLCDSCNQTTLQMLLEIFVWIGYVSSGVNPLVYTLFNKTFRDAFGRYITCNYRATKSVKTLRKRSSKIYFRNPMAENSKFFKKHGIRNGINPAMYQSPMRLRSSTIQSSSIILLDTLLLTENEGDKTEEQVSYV
Chain of 5-hydroxytryptamine receptor 1B (P28222 whole entry): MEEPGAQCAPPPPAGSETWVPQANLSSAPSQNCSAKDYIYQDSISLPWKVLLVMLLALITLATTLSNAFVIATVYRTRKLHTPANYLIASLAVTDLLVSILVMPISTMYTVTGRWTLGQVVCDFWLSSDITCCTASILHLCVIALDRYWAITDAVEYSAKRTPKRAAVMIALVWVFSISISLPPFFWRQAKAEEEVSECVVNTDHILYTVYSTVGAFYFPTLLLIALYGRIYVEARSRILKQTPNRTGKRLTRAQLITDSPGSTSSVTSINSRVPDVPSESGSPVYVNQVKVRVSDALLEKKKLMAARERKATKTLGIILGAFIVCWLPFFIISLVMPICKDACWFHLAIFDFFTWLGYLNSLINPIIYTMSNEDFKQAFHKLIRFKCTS
T1 sequence (P50406 whole entry): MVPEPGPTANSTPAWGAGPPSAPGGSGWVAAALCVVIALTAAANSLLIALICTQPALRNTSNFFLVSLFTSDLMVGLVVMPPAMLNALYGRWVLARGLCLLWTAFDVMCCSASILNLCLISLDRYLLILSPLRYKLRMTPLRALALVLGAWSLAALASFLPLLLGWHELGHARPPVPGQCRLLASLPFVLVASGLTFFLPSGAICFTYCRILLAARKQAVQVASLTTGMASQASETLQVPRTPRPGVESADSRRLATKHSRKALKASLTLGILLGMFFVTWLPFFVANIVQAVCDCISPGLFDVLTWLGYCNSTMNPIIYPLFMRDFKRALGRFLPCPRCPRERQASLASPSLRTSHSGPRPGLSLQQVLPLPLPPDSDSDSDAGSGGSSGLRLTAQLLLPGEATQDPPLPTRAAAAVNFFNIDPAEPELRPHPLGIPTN
Chain of 5-hydroxytryptamine receptor 7 (P34969 whole entry): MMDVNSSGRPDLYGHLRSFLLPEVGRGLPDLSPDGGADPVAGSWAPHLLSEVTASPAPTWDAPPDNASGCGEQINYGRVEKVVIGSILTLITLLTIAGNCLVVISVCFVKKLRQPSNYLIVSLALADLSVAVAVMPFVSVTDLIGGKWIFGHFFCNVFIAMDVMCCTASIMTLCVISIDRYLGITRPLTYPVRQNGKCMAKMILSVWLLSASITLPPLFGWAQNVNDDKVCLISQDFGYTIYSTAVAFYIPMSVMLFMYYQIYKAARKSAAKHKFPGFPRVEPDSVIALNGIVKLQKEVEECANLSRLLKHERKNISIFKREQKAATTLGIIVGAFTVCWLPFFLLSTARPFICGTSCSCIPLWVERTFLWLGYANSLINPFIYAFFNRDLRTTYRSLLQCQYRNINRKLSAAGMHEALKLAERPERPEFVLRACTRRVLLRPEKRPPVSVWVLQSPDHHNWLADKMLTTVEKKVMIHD
Chain of D(2) dopamine receptor (P14416 whole entry): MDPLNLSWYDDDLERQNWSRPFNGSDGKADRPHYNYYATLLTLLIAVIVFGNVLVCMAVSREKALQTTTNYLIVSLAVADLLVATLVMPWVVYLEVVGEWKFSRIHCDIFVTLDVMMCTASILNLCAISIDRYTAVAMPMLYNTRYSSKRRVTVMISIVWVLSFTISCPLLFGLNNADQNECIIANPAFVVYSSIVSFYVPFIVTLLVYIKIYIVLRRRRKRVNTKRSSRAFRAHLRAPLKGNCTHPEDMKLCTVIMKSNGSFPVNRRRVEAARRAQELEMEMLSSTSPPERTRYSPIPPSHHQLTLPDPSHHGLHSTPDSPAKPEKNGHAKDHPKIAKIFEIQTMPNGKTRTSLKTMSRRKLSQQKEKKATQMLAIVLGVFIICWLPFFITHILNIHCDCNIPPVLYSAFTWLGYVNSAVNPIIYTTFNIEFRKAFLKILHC

| SMILES | Ki [1] [nM] | Imax [2] [%] | Ki [3] [nM] | Ki [4] [nM] | Ki [5] [nM] | Ki [6] [nM] | Ki [7] [nM] | Ki [8] [nM] | Ki [9] [nM] | Ki (D(2) dopamine receptor) [nM] | Activity [10] | IC50 [11] [nM] | bioavailability [12] [%] | other results |
| --- | --- | --- | --- | --- | --- | --- | --- | --- | --- | --- | --- | --- | --- | --- |
| CC(C)n1nc(S(=O)(=O)c2cccc3ccccc23)c2cc(N3CCNCC3)ccc21 | 2.9 | 100 | > 5000 | > 5000 | > 5000 | 96 | 1080 | > 5000 | > 5000 | 2040 | inactive | – | – | – |
| CC(C)Cn1nc(S(=O)(=O)c2cccc3ccccc23)c2cc(N3CCNCC3)ccc21 | – | 100 | > 5000 | > 5000 | > 5000 | 281 | 1880 | > 5000 | > 5000 | 1900 | inactive | – | – | – |
| CN1CCN(c2ccc3[nH]nc(S(=O)(=O)c4ccccc4)c3c2)CC1 | 1.9 | 99 | > 5000 | > 5000 | > 5000 | 978 | 3070 | 753 | > 5000 | 355 | inactive | 8.8 | – | – |
| CN1CCN(c2ccc3[nH]nc(S(=O)(=O)c4cccc5ccccc45)c3c2)CC1 | 1.6 | 100 | > 5000 | > 5000 | > 5000 | 601 | > 5000 | 579 | > 5000 | 334 | inactive | 8 | 5 | – |
| O=S(=O)(c1cccc2ccccc12)c1nn(Cc2ccccc2)c2ccc(N3CCNCC3)cc12 | – | 100 | > 5000 | > 5000 | > 5000 | 141 | 1070 | > 5000 | > 5000 | 605 | inactive | – | > 50 | Kp [14]: > 0.5 |

Stronger by Ki [3], values ahead:

| Ki [1] [nM] | Imax [2] [%] | Ki [3] [nM] | Ki [4] [nM] | Ki [5] [nM] | Ki [6] [nM] | Ki [7] [nM] | Ki [8] [nM] | Ki [9] [nM] | Ki (D(2) dopamine receptor) [nM] | Activity [10] | IC50 [11] [nM] | bioavailability [12] [%] | SMILES | other results |
| --- | --- | --- | --- | --- | --- | --- | --- | --- | --- | --- | --- | --- | --- | --- |
| – | 100 | 573 | > 5000 | > 5000 | 236 | > 5000 | 1560 | > 5000 | > 5000 | inactive | 13 | > 20 | O=S(=O)(c1cccc2ccccc12)c1n[nH]c2ccc(N3CCNCC3)cc12 | bioavailability [13]: > 20%; Kp [14]: < 0.2; Kp [15]: < 0.2; solubility [16]: > 100 µg/mL; fraction unbound [17]: 0.2; fraction unbound [18]: 0.2; minimal effective dose (Rattus norvegicus [19]): 0.03 mg/kg; Activity (Rattus norvegicus [20]): Dose-dependent effect; minimal effective dose (Rattus norvegicus [21]): 3 mg/kg; Activity (Rattus norvegicus [22]): Active; Activity (Rattus norvegicus [23]): Active |
| – | 99 | 1780 | 3620 | 2760 | 87 | 3650 | > 5000 | > 5000 | 2240 | inactive | – | – | Cn1nc(S(=O)(=O)c2cccc3ccccc23)c2cc(N3CCNCC3)ccc21 | – |
